Each structure is given as a SMILES string.

In data set [1] the test system is Rattus norvegicus. The experiment in a line: Mean sodium excretion in rats when compound administered at 2.5 mg/kg po and vehicle dosed at 8.4 umol/kg. On the set-up: dose 2.5 mg/kg, route oral. As to conditions: in vivo. The format is ADME, organism-based. A digest of the protocol: (§1)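 Male Sprague-Dawley rats (HC/CFY, 175-200 g) fasted and water-deprived 18 h before and during the test. Dosed by gavage at 2.5-160 mg/kg in 1% carboxymethyl cellulose/0.1% Tween 80, 0.5 mL/100 g bw. Immediately hydrated with water (2.5 mL/100 g bw, po). Urine collected 6 h in metabolic cages; Na+ and K+ by flame photometry; mean mequiv/6 h/kg bw; nonpaired Student t-test.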

The test system of data set [2] is Rattus norvegicus. Briefly: Mean urinary output in rats when compound administered at 20 mg/kg po and vehicle dosed at 67.18 umol/kg. On the set-up: dose 20 mg/kg, route oral. To be noted: in vivo. The format is ADME, organism-based, Urine. A digest of the protocol: (§2)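 Water-loaded male Sprague-Dawley rats (HC/CFY, 175-200 g) fasted and without water for 18 h. Oral gavage of 2.5-160 mg/kg in 1% CMC with 0.1% Tween 80, then distilled water 2.5 mL/100 g po. Urine collected 6 h in metabolic cages, mean output in mL/6 h/kg bw. Unpaired Student t-test against vehicle; dose-response by linear regression.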

Data set [3] relates to Rattus norvegicus. The experiment in a line: Volume of urine 6 hr after the compound was administered 10 mg/kg po in rat. On the set-up: dose 10 mg/kg, route oral. To be noted: in vivo. The class given is ADME, organism-based. A digest of the protocol: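 Onset/duration protocol: male Sprague-Dawley rats (HC/CFY, 175-200 g), food and water withdrawn for 18 h before and during the test. Single gavage dose in 1% carboxymethyl cellulose/0.1% Tween 80 (0.5 mL/100 g bw), then distilled water load (2.5 mL/100 g bw po). Two rats per metabolic cage, six pairs per group. Urine collected at 0-1, 1-2, 2-3, 3-4 and 4-6 h; Na+ by flame photometry. Vehicle controls; nonpaired Student t-test.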

For data set [4], the system named is Rattus norvegicus. Briefly: Mean sodium excretion in rats when compound administered at 20 mg/kg po and vehicle dosed at 67.18 umol/kg. The format is ADME, organism-based. As to conditions: in vivo. On the set-up: dose 20 mg/kg, route oral. A digest of the protocol:
as §1

Data set [5] has as its system Rattus norvegicus. Briefly: Mean urinary output in rats when compound administered at 80 mg/kg po and vehicle dosed at 268.71 umol/kg. The class given is ADME, organism-based, Urine. To be noted: in vivo. On the set-up: dose 80 mg/kg, route oral. An outline of the steps: as §2
Data set [6] relates to Rattus norvegicus. The experiment in a line: Mean sodium excretion in rats when compound administered at 80 mg/kg po and vehicle dosed at 268.71 umol/kg. The format is ADME, organism-based. On the set-up: dose 80 mg/kg, route oral. To be noted: in vivo. An outline of the steps:
as §1

Data set [7] deals with Rattus norvegicus. Briefly: Mean urinary output in rats when compound administered at 40 mg/kg po and vehicle dosed at 134.35 umol/kg. The class given is ADME, organism-based, Urine. On the set-up: dose 40 mg/kg, route oral. As to conditions: in vivo. An outline of the steps:
as §2

Data set [8] in a line: Acute toxicity in mice when given po. The class given is organism-based. To be noted: mouse, in vivo, read-out: DL50 (the source's name). A digest of the protocol: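 Male Swiss mice (SPF, HC/CFLP strain, 20–25 g), oral dosing; mortality followed over 15 days; LD50 derived by the Litchfield and Wilcoxon method.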
Data set [9] concerns Rattus norvegicus. The experiment in a line: Urinary sodium 2 hr after the compound was administered 10 mg/kg po in rat. The format is ADME, organism-based, Urine. On the set-up: dose 10 mg/kg, route oral. As to conditions: in vivo. A digest of the protocol:
(§3)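 Onset and duration study in fasted, water-loaded male Sprague-Dawley rats housed two per metabolic cage, six pairs per group. Single oral dose given, then water 2.5 mL/100 g po. Urine volume and sodium (flame photometry) measured over 0-1, 1-2, 2-3, 3-4 and 4-6 h intervals. Mean values compared with vehicle by Student t-test.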

In data set [10] the test system is Rattus norvegicus. The experiment in a line: Mean Chlorine excretion in rats when compound administered at 0 mg/kg po and vehicle dosed at 0 umol/kg. The format is ADME, organism-based. To be noted: in vivo. On the set-up: dose 0 mg/kg, route oral.
The test system of data set [11] is Rattus norvegicus. The experiment in a line: Mean Chlorine excretion in rats when compound administered at 2.5 mg/kg po and vehicle dosed at 8.4 umol/kg. The format is ADME, organism-based. To be noted: in vivo. On the set-up: dose 2.5 mg/kg, route oral. An outline of the steps: (§4)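 Male Sprague-Dawley rats (HC/CFY, 175-200 g), no food or water for 18 h before and during the test. Single gavage dose (2.5-160 mg/kg; vehicle 1% carboxymethyl cellulose/0.1% Tween 80, 0.5 mL/100 g bw), then distilled water 2.5 mL/100 g bw po. Individual metabolic cages, 6 h urine. K+ by flame photometry, Cl- colorimetric, as mequiv/6 h/kg bw; unpaired Student t-test vs control.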

The species named for data set [12] is Rattus norvegicus. The experiment in a line: Dose required to produce increase in 50 % in urine production vs control groups. The format is functional. To be noted: Rattus norvegicus, Urine. A digest of the protocol: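 Male Sprague-Dawley rats (HC/CFY, 175-200 g), fasted and water-deprived 18 h before and during the test. Compound dosed by gavage in 1% carboxymethyl cellulose/0.1% Tween 80, then water load 2.5 mL/100 g bw po. Urine collected 6 h in metabolic cages; Na+ by flame photometry. Effective doses vs vehicle controls derived by linear regression of dose-response data.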

The subject of data set [13] is Rattus norvegicus. Briefly: Mean Chlorine excretion in rats when compound administered at 5 mg/kg po and vehicle dosed at 16.79 umol/kg. As to conditions: in vivo. On the set-up: dose 5 mg/kg, route oral. The class given is ADME, organism-based. A digest of the protocol: as §4
Data set [14] relates to Rattus norvegicus. Briefly: Urinary sodium 1 hr after the compound was administered 10 mg/kg po in rat. The format is ADME, organism-based, Urine. On the set-up: dose 10 mg/kg, route oral. As to conditions: in vivo. A digest of the protocol: as §3
Data set [15] deals with Rattus norvegicus. The experiment in a line: Mean urinary output in rats when compound administered at 10 mg/kg po and vehicle dosed at 33.59 umol/kg. To be noted: in vivo. On the set-up: dose 10 mg/kg, route oral. The format is ADME, organism-based, Urine. A digest of the protocol: as §2
For data set [16], the system named is Rattus norvegicus. The experiment in a line: Mean potassium excretion in rats when compound administered at 10 mg/kg po and vehicle dosed at 33.59 umol/kg. The format is ADME, organism-based. On the set-up: dose 10 mg/kg, route oral. To be noted: in vivo. A digest of the protocol:
as §4

For data set [17], the system named is Rattus norvegicus. The experiment in a line: Urinary sodium 4 hr after the compound was administered 10 mg/kg po in rat. The class given is ADME, organism-based, Urine. On the set-up: dose 10 mg/kg, route oral. As to conditions: in vivo. An outline of the steps:
as §3

Data set [18] has as its system Rattus norvegicus. The experiment in a line: Mean potassium excretion in rats when compound administered at 0 mg/kg po and vehicle dosed at 0 umol/kg. The class given is ADME, organism-based. On the set-up: dose 0 mg/kg, route oral. As to conditions: in vivo. A digest of the protocol:
as §4

The test system of data set [19] is Rattus norvegicus. Briefly: Mean sodium excretion in rats when compound administered at 0 mg/kg po and vehicle dosed at 0 umol/kg. The class given is ADME, organism-based. On the set-up: dose 0 mg/kg, route oral. As to conditions: in vivo. An outline of the steps:
as §1

The test system of data set [20] is Rattus norvegicus. Briefly: Post dosing time interval of maximum activity. The format is functional. An outline of the steps:
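Interval of peak activity taken from timed urine collections (0-1, 1-2, 2-3, 3-4, 4-6 h) after a single oral dose in water-loaded fasted rats, […]. Urine volume and Na+ excretion followed over time.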

The subject of data set [21] is Rattus norvegicus. Briefly: Urinary sodium 3h after the compound was administered 10 mg/kg po in rat. The format is ADME, organism-based, Urine. On the set-up: dose 10 mg/kg, route oral. As to conditions: in vivo. A digest of the protocol: as §3

By ED50 is commonly meant the midpoint of the dose-response relation. Higher therefore signals a need for a large dose. Consider `NS(=O)(=O)c1cc2c(cc1Cl)NCNS2(=O)=O` [HYDROCHLOROTHIAZIDE], for which the Na is recorded as 2.14 m equiv 6hr-1 kg-1 (body weight)-1 in the data set on Rattus norvegicus [1], 3.05 m equiv 6hr-1 kg-1 (body weight)-1 with Rattus norvegicus [4], 3.19 m equiv 6hr-1 kg-1 (body weight)-1 in the data set on Rattus norvegicus [6] and 0.32 m equiv 6hr-1 kg-1 (body weight)-1 with Rattus norvegicus [19]. For the same compound, the V is on record as 42.94 ml 6hr-1 (kg of body weight)-1 with Rattus norvegicus [2], 47.06 ml 6hr-1 (kg of body weight)-1 with Rattus norvegicus [5], 44.48 ml 6hr-1 (kg of body weight)-1 in the data set with Rattus norvegicus [7] and 39.01 ml 6hr-1 (kg of body weight)-1 with Rattus norvegicus [15]. In the data set on Rattus norvegicus [3], this compound showed a Urine volume of 3.42 mL. Further, the LD50 in data set [8] is above 6000 mg/kg. Also, the “Urinary Na+” value in the data set with Rattus norvegicus [9] turned out to be 0.39 m equiv; in the data set with Rattus norvegicus [14] it was 0.19 m equiv; in the data set on Rattus norvegicus [17] it was 0.16 m equiv; with Rattus norvegicus [21], 0.17 m equiv. Besides, the Cl- is given as 0.78 m equiv 6hr-1 kg-1 (body weight)-1 with Rattus norvegicus [10], 4.42 m equiv 6hr-1 kg-1 (body weight)-1 in the data set on Rattus norvegicus [11] and 4.88 m equiv 6hr-1 kg-1 (body weight)-1 in the data set with Rattus norvegicus [13]. The same compound gave a median effective dose (ED50) in the data set listed under Rattus norvegicus [12] of 4.86 mg/kg. Further, the K in the data set with Rattus norvegicus [16] is recorded as 1.14 m equiv 6hr-1 kg-1 (body weight)-1; in the data set with Rattus norvegicus [18], 0.53 m equiv 6hr-1 kg-1 (body weight)-1. Also, in the data set with Rattus norvegicus [20], the Time was found to be 2 h.

These data come from ChEMBL document CHEMBL1125330, “N-substituted pyrazino[2,3-c][1,2,6]thiadiazine 2,2-dioxides. A new class of diuretics” (J Med Chem, 1992).
